FGF22 binding – binders of recombinant human FGF22 by thermal shift; actives 1.5% (n = 340,000); SYPRO orange fluorescence; percent of sucrose octasulfate shift, DMSO zero; AID 651658; activity (Tm shift, normalised), % at 9.99 µM; Q9HCT0;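 active = mean Tm shift, scaled 0 neutral to 100 positive control, at about 1.3% or above, every replicate too, limit read from the data; inconclusive = no clear call, values can overlap the other calls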
Target sequence (Q9HCT0 whole entry, looked up): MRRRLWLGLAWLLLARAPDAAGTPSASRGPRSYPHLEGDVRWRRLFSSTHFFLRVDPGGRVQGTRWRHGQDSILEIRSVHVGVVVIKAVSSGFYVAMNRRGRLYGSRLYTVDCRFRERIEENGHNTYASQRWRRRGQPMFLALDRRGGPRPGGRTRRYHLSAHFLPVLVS
DENV2 CPE – inhibitors of DENV2 cytopathic effect | DENV2-infected cells, cytopathic effect rescue, plate reader | CPE inhibition, % at 9.99 µM | actives 1.7% (n = 350,000); in the data active = CPE inhibition above about 20%, passing the limit was not always enough; inconclusive = no clear call, values can overlap the other calls; tested in BHK-21 cells
ARNT-TACC3 inh – ARNT/TACC3 interaction disruption; AlphaScreen His-ARNT PAS-B/GST-TACC3 binding, luminescence; TACC3 fragment carries E629A point mutation; inhibition, % at 9.99 µM; actives 0.66% (n = 390,000); Q9Y6A5;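 active = mean inhibition of replicates at least 50% and at least half of replicates each reaching 50%; inconclusive = half or more replicates reach 50% but mean below 50%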
FN deposition inh – fibronectin deposition inhibition | AH1F fibroblasts, Alexa488-fibronectin deposition fluorescence, overnight | inhibition, % at 12.6 µM | actives 0.086% (n = 350,000);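 active = mean inhibition across replicates of 30% or more, regardless of how many single replicates reach that level; inconclusive = mean under 30% yet at least half of replicates reach 30%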
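Measured by – fluorescence 485/525 nm · System – AH1F fibroblast monolayer, labelled fibronectin deposition · Amount – 10000 cells per well · Buffer or medium – serum-reduced DMEM (2% serum) · Doses – single dose, pinned · Also added – fluorescent fibronectin at 24 nM final · Schedule – 1 h cell attachment, overnight exposure to compound and label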
Xi reactivation – X-chromosome reactivation activator; XiGFP mouse fibroblasts, % GFP-positive cells imaging, 3 d; cells co-treated with 5-aza-dC sensitizer; scaled so ellipticine positive control = 100%; activation, % at 7.58 µM; actives 0.055% (n = 360,000); AID 743238;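 active = mean normalized replicate activation at least 10% and every replicate at or above 10%; inconclusive = only one of the two criteria met; inactive = mean below 10% and not all replicates reach 10%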
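Material: SV40-immortalized XiGFP fibroblast cells, line 68-5-11 | Buffer or medium: DMEM containing 5-aza-dC | Dosing: One concentration, pinned | Times: 3 d treatment, 15 min room-temperature fixation | Controls: Ellipticine 6 µM positive control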
SIRT5 inh – blocks human SIRT5 desuccinylation of peptide. Q9NXA8. Purified SirT5, succinyl-peptide AMC, trypsin-coupled fluorescence. inhibition, % at 15 µM. actives 1.1% (n = 330,000). AID 652115; in the data active = inhibition above about 15%; inconclusive = no clear call, values can overlap the other calls
Target sequence (Q9NXA8 whole entry, looked up): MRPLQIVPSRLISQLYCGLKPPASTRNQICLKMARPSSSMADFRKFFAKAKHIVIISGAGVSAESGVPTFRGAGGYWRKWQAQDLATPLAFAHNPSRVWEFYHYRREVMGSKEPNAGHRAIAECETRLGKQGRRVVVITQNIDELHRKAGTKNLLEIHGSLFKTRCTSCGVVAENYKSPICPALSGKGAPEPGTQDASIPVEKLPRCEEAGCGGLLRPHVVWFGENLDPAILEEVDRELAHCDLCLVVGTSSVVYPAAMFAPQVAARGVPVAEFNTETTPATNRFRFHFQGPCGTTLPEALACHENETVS
Of the large screens only hits and unclear results are named; the others gave an inactive call; ! = not active in a repeat. Compounds with a hit are over-represented: about 3.8% of the library has one in this group of screens.

C[C@H](CO)N1C[C@H](C)[C@H](CN(C)C(=O)Nc2cccc3ccccc23)Oc2ncc(C#Cc3ccc(F)cc3)cc2C1=O	none (no result: ARNT-TACC3 inh)
CCc1ccc2c(c1)CCCN2C(=O)c1ccccc1C(=O)O	ARNT-TACC3 inh 49.0 (no result: FGF22 binding, DENV2 CPE, Xi reactivation, SIRT5 inh)
O=S(=O)(c1cccc2cccnc12)N1CCN(Cc2ccc3c(c2)OCO3)CC1	none (no result: FGF22 binding, DENV2 CPE, FN deposition inh, Xi reactivation, SIRT5 inh)
COc1cc2c(cc1OC)C(=O)Cc1ccc3c(c1CN(C)CC2)OCO3	none (no result: FN deposition inh, Xi reactivation)
CN1C(=O)c2cc(NC(=O)C3CC3)ccc2OC[C@@H]2O[C@H](CC(=O)O)CC[C@@H]21	none (no result: FGF22 binding, ARNT-TACC3 inh)
COc1ccc(OC)c(NC(=O)NNS(=O)(=O)c2ccc(C)cc2C)c1	DENV2 CPE 23
CO[C@@H]1CN(C)C(=O)c2cc(NC(=O)c3ccc(F)cc3)ccc2OC[C@H](C)N(C(C)=O)C[C@H]1C	none
C[C@@H]1CN([C@@H](C)CO)C(=O)c2cc(NC(=O)CCCN(C)C)ccc2O[C@@H]1CN(C)C(=O)Nc1ccc2c(c1)OCO2	none (no result: ARNT-TACC3 inh)
CS(=O)(=O)N1[C@@H]2c3ccc(-c4ccccc4)c(=O)n3C[C@H]1[C@H](CO)[C@H]2C(=O)NCC1CC1	none (no result: FN deposition inh)
CC(C)(C)Cc1nnc(NC(=O)CCc2ccccc2)s1	none
O=C(NCc1ccccn1)C1CCN(S(=O)(=O)c2ccccc2C(F)(F)F)CC1	none
CC(C)C[C@H](NC(=O)c1ccc(OC2CCN(C(=O)C3CC3)CC2)cc1)C(N)=O	none (no result: FGF22 binding)
O=C1NCCOCn2nncc2CC[C@@H]1Cc1ccccc1	none (no result: FGF22 binding, DENV2 CPE, ARNT-TACC3 inh, SIRT5 inh)
O=Nc1c(O)[nH]c2ccc(F)cc12	none (no result: ARNT-TACC3 inh)
CCOC(=O)c1ccc(S(=O)(=O)N2CCC(N3CCCCC3)CC2)cc1	DENV2 CPE 32.1 (no result: ARNT-TACC3 inh, SIRT5 inh)
CC1(C)Cc2ccccc2C(=NCC(=O)O)N1	FGF22 binding 43
COc1ccccc1-c1nc(-c2ccccn2)no1	none (no result: SIRT5 inh)
Cc1cc(NS(=O)(=O)c2ccc(NC(=O)COc3ccc(Br)cc3)cc2)nc(C)n1	SIRT5 inh 33.0
Cc1ccc(N(C(C)C(=O)NCc2ccncc2)S(C)(=O)=O)cc1C (configuration not stated)	FGF22 binding 43
Cc1ccc(S(=O)(=O)Nc2cccc3c2O[C@@H](CN(C)C(=O)Nc2c(C)noc2C)[C@@H](C)CN([C@@H](C)CO)C3=O)cc1	none (no result: ARNT-TACC3 inh, FN deposition inh)
C[C@@H]1CN([C@@H](C)CO)C(=O)CCCn2cc(nn2)CO[C@H]1CN(C)S(=O)(=O)c1ccc(Cl)cc1	DENV2 CPE 21!
Cc1noc(C)c1S(=O)(=O)Nc1ccc2c(c1)C(=O)N([C@@H](C)CO)C[C@@H](C)[C@H](CN(C)Cc1ccc(C(F)(F)F)cc1)OCCCC[C@H](C)O2	none (no result: FN deposition inh)
NNC(=O)c1ccccc1-n1cccc1	FGF22 binding 43, SIRT5 inh 22 (no result: ARNT-TACC3 inh)
C[C@H]1CN([C@@H](C)CO)C(=O)c2cc(NC(=O)Cn3cnnn3)ccc2O[C@H]1CN(C)Cc1ccc(C(=O)Nc2ccccc2N)cc1	DENV2 CPE 43 (no result: SIRT5 inh)
Cc1noc(C)c1S(=O)(=O)Nc1ccc2c(c1)C(=O)N([C@H](C)CO)C[C@H](C)[C@@H](CN(C)Cc1ccncc1)OCCCC[C@@H](C)O2	none (no result: FN deposition inh)
CNC[C@H]1Oc2ccc(N(S(C)(=O)=O)S(C)(=O)=O)cc2C(=O)N(C)C[C@@H]1C	none (no result: FGF22 binding, DENV2 CPE, ARNT-TACC3 inh, SIRT5 inh)
CCCCC(=O)N/N=C/c1ccc(Sc2cccc3cccnc23)o1	ARNT-TACC3 inh 54 (no result: FGF22 binding, DENV2 CPE, FN deposition inh, Xi reactivation, SIRT5 inh)
O=C(CCN1CCOCC1)N/N=C/c1cc(Br)cc(Br)c1O	ARNT-TACC3 inh 70 (no result: SIRT5 inh)
COc1cccc(OC)c1-c1cnc(NC(C)=O)cn1	DENV2 CPE 23.9 (no result: ARNT-TACC3 inh, SIRT5 inh)
COc1ccc(C[C@H]2CCc3cnnn3COC[C@@H](C)NC2=O)cc1	none (no result: FGF22 binding, DENV2 CPE, ARNT-TACC3 inh, SIRT5 inh)
CC1=C(C(=O)OC(C)C)C(c2ccc(Cl)cc2)n2c(sc(=Cc3ccc(OCC(=O)O)cc3)c2=O)=N1 (configuration not stated)	FGF22 binding 4.2 (no result: ARNT-TACC3 inh, SIRT5 inh)
O=C(c1ccc(C(F)(F)F)cc1)C1CCCN(C(=O)CN2CCCC2=O)C1 (configuration not stated)	FGF22 binding 43.1 (no result: FN deposition inh)
O=C(Nc1ncc(S(=O)(=O)c2ccc([N+](=O)[O-])cc2)s1)c1ccccc1F	SIRT5 inh 21.6
Cc1nn(-c2ccccc2)c2[nH]c(=O)cc(C(F)(F)F)c12	SIRT5 inh 76.4 (no result: Xi reactivation)
COc1ccc(OCC(=O)Nc2ccc(C(=O)Nc3ccccc3C(=O)O)cc2)cc1	SIRT5 inh 23
C[C@@H]1CCCCO[C@@H](CN(C)S(C)(=O)=O)[C@@H](C)CN([C@H](C)CO)C(=O)c2cc(NS(=O)(=O)c3ccccc3)ccc2O1	none (no result: FN deposition inh)
C[C@H](CO)N1C[C@H](C)[C@@H](CN(C)Cc2ccc3c(c2)OCO3)Oc2ccc(N(C)C)cc2C1=O	DENV2 CPE 23
CCNC(=O)C[C@H]1CC[C@@H]2[C@H](COc3ccc(NS(C)(=O)=O)cc3C(=O)N2C)O1	none
COc1ccc2c3c(n(C)c2c1)[C@H](CO)N(C(=O)CN1CCOCC1)CC31CN(Cc2ccncc2)C1	DENV2 CPE 37 (no result: ARNT-TACC3 inh, FN deposition inh)
CN1C(c2ccccc2)CCOS1(=O)=O (configuration not stated)	DENV2 CPE 47 (no result: SIRT5 inh)
O=C(Cn1cnc2cc([N+](=O)[O-])ccc2c1=O)NCCc1ccc(F)cc1	none (no result: DENV2 CPE, FN deposition inh)
CCCCC(=O)N/N=C/c1cc([N+](=O)[O-])ccc1N1CCOCC1	none (no result: FGF22 binding, DENV2 CPE, SIRT5 inh)
Cc1ccc(S(=O)(=O)N(C)c2ccc3ccccc3c2)cc1	FGF22 binding 43.8 (no result: DENV2 CPE)
O=[N+]([O-])c1ccc(C[n+]2cccc(O)c2)cc1	DENV2 CPE 67 (no result: SIRT5 inh)
O=C(CC1CC1)N1CC(=O)N2[C@H](C1)[C@@H](c1ccc(-c3ccccc3)cc1)[C@@H]2CO	none (no result: FGF22 binding, ARNT-TACC3 inh, FN deposition inh)
C[C@@H]1CCCCO[C@H](CN(C)C(=O)c2ccccc2)[C@H](C)CN([C@@H](C)CO)C(=O)c2cc(NC(=O)c3ccncc3)ccc2O1	none (no result: FN deposition inh)
O=C(CCN1CCOCC1)N/N=C/c1cc([N+](=O)[O-])ccc1OC(F)F	DENV2 CPE 22 (no result: FN deposition inh)
C[C@H](CO)N1C[C@H](C)[C@H](CN(C)C(=O)c2ccc(F)cc2)OCc2ccccc2-c2c(n(C)c3ccccc23)C1=O	none
C[C@H]1CN([C@@H](C)CO)C(=O)c2cccc(NS(C)(=O)=O)c2O[C@H]1CN(C)Cc1ccccc1	SIRT5 inh 15.1 (no result: FN deposition inh)

Screening data: PubChem BioAssay, Broad Institute
